From PubChem
Sampled rows, rich in hits. Any-hit rate of the full collection: about 4.6%.
UCH37 inh: inhibitors of human deubiquitinating enzyme UCH37; 0.33% of 330,000 active; purified proteasome/UCH37, Ub-AMC cleavage fluorescence; Q9Y5K5; inhibition, % (test concentration not listed); AID 588478;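 active = mean inhibition over replicate wells above about 20%, limit read from the data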;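 also: 0% = compound-free wells with enzyme and 100% = wells lacking proteasome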
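Material: Human UCH37 enzyme supplied as purified proteasome complex | Schedule: 30 min preincubation with enzyme, 25 min cleavage at room temperature | Detection: AMC fluorescence 355/460 nm | Measure: % inhibition of Ub-AMC cleavage fluorescence | Controls: Wells without proteasome as full block, compound-free enzyme plus substrate as uninhibited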
FAS TE block: FAS thioesterase (human) inhibition; P49327; recombinant FAS-TE, OMFH fluorogenic substrate, fluorescence endpoint; inhibition, % at 15 µM; 0.67% of 360,000 active;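 active = compounds whose normalised, plate-corrected inhibition of enzyme fluorescence in the single-dose primary screen is 50% or more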;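 also: 0% = DMSO with enzyme and 100% = substrate without enzyme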
ALR H2O2 inh: blocks human ALR sulfhydryl oxidase activity; P55789; purified ALR, DTT oxidation, H2O2 HRP-luminol luminescence; inhibition, % (no concentration beside the values); 3.8% of 290,000 active; AID 485317;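 active = mean replicate inhibition above about 79%, with every replicate also reaching it, limit read from the data; inconclusive = only one of the two criteria met; inactive = mean below limit and not every replicate reaching it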
M18AAP inhibitor: PfM18AAP enzyme inhibition | recombinant PfM18AAP, H-Glu-NHMec fluorogenic cleavage | inhibition, % at 7.35 µM | 1.2% of 290,000 active;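 active = inhibition above the campaign mean inhibition over all tested compounds plus 3 SD, cut at about 28% in these data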;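 also: 0% = plate median of test compound wells and 100% = 2 mM ZnCl2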
Rtt109 HAT inh: inhibitors of Candida albicans Rtt109/Vps75 histone acetyltransferase; purified Rtt109/Vps75, ThioGlo CoA-SH fluorescence, 4 h; inhibition, % at 34.9 µM; 0.16% of 330,000 active; AID 540336;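 active = inhibition of at least 50% in every replicate; inconclusive = best replicate reaches 50% inhibition but some replicates fall short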
Target sequence (Q5AAJ8 whole entry, looked up): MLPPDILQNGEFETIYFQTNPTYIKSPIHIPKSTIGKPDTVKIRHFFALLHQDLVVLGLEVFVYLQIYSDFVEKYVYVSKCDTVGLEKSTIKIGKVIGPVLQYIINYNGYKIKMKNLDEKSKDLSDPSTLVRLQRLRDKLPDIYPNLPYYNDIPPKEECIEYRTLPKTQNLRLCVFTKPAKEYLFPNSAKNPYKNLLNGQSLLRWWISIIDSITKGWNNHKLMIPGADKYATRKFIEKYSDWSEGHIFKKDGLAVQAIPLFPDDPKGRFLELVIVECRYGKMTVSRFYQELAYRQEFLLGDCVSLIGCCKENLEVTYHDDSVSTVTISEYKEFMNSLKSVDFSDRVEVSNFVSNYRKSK
HDAC3 inhib: human HDAC3 inhibition. O15379. recombinant HDAC3, fluorogenic peptide/trypsin coupled, fluorescence. inhibition, % at 8.3 µM. 0.15% of 320,000 active; in the data active = inhibition above about 26%, passing the limit was not always enough; inconclusive = no clear call, values can overlap the other calls
Active calls of the source: *; ? = inconclusive; . = no result given.

SMILES | UCH37 inh | FAS TE block | ALR H2O2 inh | M18AAP inhibitor | Rtt109 HAT inh | HDAC3 inhib
CC(=NOCON=C(C)c1ccc(F)cc1F)c1ccc(F)cc1F | 1.6 | . | . | . | . | .
CCCC(c1nnnn1Cc1ccco1)N1CCN(c2cc(Cl)ccc2C)CC1 (stereo unspecified) | 0.5 | 19.4 | -11.0 | -4.2 | -5.7 | 3.9
CN(C)c1ccc(NS(=O)(=O)c2cc3c4c(c2)CC(=O)N4CCC3)cc1 | 0.5 | -5.2 | 99.3* | -23.1 | ? | -8.8
O=C(CC(=O)NN=Cc1ccc(F)cc1)NN=Cc1ccc(F)cc1 | 3.8 | . | . | . | . | .
COc1ccc2[nH]cc(C(=O)CNc3nc(C)cs3)c2c1 | -0.9 | -9.9 | 81.2* | 11.7 | 16.9 | 8.1
C=CC[C@H](CC(=O)N(CCO)Cc1ccccc1)C(=O)N[C@@H](COC(=O)[C@@H](CC=C)Cc1ccc(F)cc1)Cc1c[nH]c2ccccc12 | 0.7 | 16.1 | -3.2 | . | 6.4 | 38.9*
CC(=Nn1cnnc1)c1ccccc1 | 0.8 | . | . | . | . | .
CC(=NNC(=O)c1ccncc1)c1cccnc1 | 2.9 | . | . | . | . | .
CCOc1cccc2cc(-c3csc(NC(=O)CCC(=O)NCCCN4CCC(C)CC4)n3)c(=O)oc12 | -17.6 | . | 99.3* | 3.6 | . | 8.5
Cc1cc(C(=O)N/N=C/c2sccc2C)no1 | . | -3.6 | -7.4 | 3.4 | -9.5 | 6.9
Cc1ccc(Cc2c(C3CCCCC3)nc3ccc(Br)cn23)cc1 | . | 9.9 | . | . | . | .
CC(Oc1ccc(Cl)cc1)C(=O)NNC(=S)NC(=O)c1ccco1 (stereo unspecified) | 4.9 | -3.6 | 97.8* | 18.5 | -2.2 | 6.2
O=C1C(Cl)=C(NCCN2CCCCC2)C(=O)c2ccccc21 | 40.6* | -1.2 | -71.3 | 3.0 | 5.0 | 9.1
Oc1ccc(C(=S)N2CCCCCC2)cc1 | 0.4 | -11.1 | 7.6 | -5.1 | 3.5 | -2.8
COc1cc(/C=C/C(=O)O)ccc1O | -1.9 | -0.9 | 87.3* | . | -9.1 | -6.5
O=C(Nc1ccc(O)cc1)c1ccc(NC(=O)C2CCCO2)cc1 (stereo unspecified) | 0.4 | -6.3 | 99.0* | 2.5 | -1.0 | 3.9
C=CCn1c(CSc2nnc(-c3ccccc3)n2C)n[nH]c1=S | -0.3 | -7.7 | 83.3* | 14.2 | 2.0 | -3.5
S=c1nc(-c2sccc2OCc2ccc(Cl)cc2Cl)[nH][nH]1 | -35.1 | 2.1 | 96.5* | -1.6 | 7.0 | 13.2
CCN(CC)c1ccc(C=NNC(=O)c2ccc3nc[nH]c3c2)cc1 | -18.8 | . | . | . | . | .
CC(=NNC(=O)c1cc(-c2ccncc2)nc2ccccc12)c1ccc(OC(F)F)cc1 | -2.3 | . | . | . | . | .
O=C(c1cn[nH]c1)c1cc(F)ccc1O | 0.0 | -8.5 | -2.1 | 31.2* | 15.2 | 5.4
O=C(CNC(=O)c1cccs1)NN=Cc1cccc(Br)c1 | 2.2 | . | . | . | . | .
COc1ccc(NC2CCCN(C(=O)c3ccc(C(C)=O)s3)C2)cc1 (stereo unspecified) | 4.5 | -2.9 | 92.3* | -0.9 | -1.0 | -0.1
CC(=NNc1ccc(Cl)cc1)c1ccccn1 | 4.0 | . | . | . | . | .
CCC(CC)C(=O)Nc1cccc(C(C)=NNC(=O)c2ccccc2Cl)c1 | 2.4 | . | . | . | . | .
SMILES | UCH37 inh | FAS TE block | ALR H2O2 inh | M18AAP inhibitor | Rtt109 HAT inh | HDAC3 inhib
COc1cc(/C=N/n2c(SC)nnc(C(C)(C)C)c2=O)ccc1O | . | -4.8 | 62.1 | 4.4 | 18.5 | 1.5
CCN(C[C@H]1N[C@@](Cc2ccccc2)(C(=O)OC)[C@H]2C(=O)N(Cc3ccccc3)C(=O)[C@@H]12)C(=O)Nc1ccc(F)cc1 | 3.6 | 25.4 | . | . | 3.7 | .
CC(=O)N1CCN(C(=S)c2ccc(Cl)cc2)CC1 | -2.3 | -1.9 | -9.9 | 21.6 | -6.2 | -1.6
Cn1nc(-c2ccc(Cl)cc2)c2cc(C(=O)NCCN3CCOCC3)sc21 | -81.6 | 0.5 | 93.1* | -2.1 | 9.2 | -24.6
Cc1cccc(C=NNC(=O)Cn2nnnc2N)n1 | -0.2 | . | . | . | . | .
CC1CCC2C(C1)c1sc(=O)[nH]c1SC2(C)C (stereo unspecified) | -0.2 | 10.0 | 97.8* | 7.7 | 22.3 | 3.1
COC(=O)c1ccc(OC(=O)CCN2c3ccccc3Sc3ccccc32)cc1 | 3.0 | 20.4 | 7.6 | -1.8 | -6.4 | -2.3
CCCOP(=O)(OCCC)C1(Nc2ccc(C)cc2)CCCCC1 | 2.0 | -1.2 | 93.3* | -1.0 | 9.1 | 12.3
CCN(CC)c1ccc(/C=C2\SC(N)=NC2=O)cc1 | 5.6 | -11.8 | 98.6* | 9.8 | -2.5 | -0.4
O=[N+]([O-])c1cccc(-c2cn3nc(-c4ccccc4)c(-c4ccccc4)nc3n2)c1 | -66.1 | 41.2 | -1.2 | 6.3 | 0.6 | -1.6
O=C(NCCC1=CCCCC1)C1CCN(S(=O)(=O)c2cnc[nH]2)CC1 | 20.4* | -9.3 | -8.1 | 2.8 | -8.7 | 3.9
